Hits are enriched below; roughly 3.3% of the tested compounds scored in any of these assays.
PglD DTNB: inhibitors of Campylobacter jejuni PglD acetyltransferase; purified PglD enzyme, DTNB colorimetric CoA detection; 0.098% of 360,000 active; inhibition, % at 12.5 µM; in the data active means inhibition above about 16%, passing the limit was not always enough
C2C12 statin: protects C2C12 myotubes from simvastatin toxicity | ATP luminescence, 48 h; scaled: DMSO 0, geranylgeraniol control 100 | rescue of ATP level, % at 7.49 µM | 0.78% of 330,000 active | AID 602340;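 active means mean ATP rescue above about 67%, or every replicate alone reaching that limit, limit read from the data, passing the limit was not always enough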;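 further: myotubes were challenged with 10 µM simvastatin during compound exposure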
Xi reactivation: X-chromosome reactivation activator; activation, % at 7.58 µM; AID 743238; 0.055% of 360,000 active; XiGFP mouse fibroblasts, % GFP-positive cells imaging, 3 d; cells co-treated with 5-aza-dC sensitizer; scaled so ellipticine positive control = 100%;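 active means mean normalized replicate activation at least 10% and every replicate at or above 10%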;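 further: 0% = median of on-plate neutral control wells and 100% = ellipticine 6 µM median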
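System: 68-5-11 XiGFP fibroblast line | Buffer or medium: DMEM containing 5-aza-dC | Compound: Single point | Times: Compounds 3 days, fix/stain 15 min at room temperature | Benchmarks: Positive control ellipticine, 6 µM final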
DENV2 CPE rescue: DENV2-induced cell death inhibition. DENV2-infected cells, cytopathic effect rescue, plate reader. CPE inhibition, % at 9.99 µM. 1.7% of 350,000 active. AID 651640; in the data active means CPE inhibition above about 20%, passing the limit was not always enough; tested in BHK-21 cells;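 further: 0% = median of neutral control wells and 100% = median of positive control wells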
E-selectin induc: induces E-selectin expression in human endothelial cells. HUVEC E-selectin immunofluorescence imaging; normalized: neutral wells 0, TNF-alpha wells 100. activation, % at 7.58 µM. 0.37% of 260,000 active;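 active means mean E-selectin-positive cell signal at least 10% of the positive control, reached in at least 60% of replicates, without over 20% cell loss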
Target sequence (P16581 whole entry, looked up): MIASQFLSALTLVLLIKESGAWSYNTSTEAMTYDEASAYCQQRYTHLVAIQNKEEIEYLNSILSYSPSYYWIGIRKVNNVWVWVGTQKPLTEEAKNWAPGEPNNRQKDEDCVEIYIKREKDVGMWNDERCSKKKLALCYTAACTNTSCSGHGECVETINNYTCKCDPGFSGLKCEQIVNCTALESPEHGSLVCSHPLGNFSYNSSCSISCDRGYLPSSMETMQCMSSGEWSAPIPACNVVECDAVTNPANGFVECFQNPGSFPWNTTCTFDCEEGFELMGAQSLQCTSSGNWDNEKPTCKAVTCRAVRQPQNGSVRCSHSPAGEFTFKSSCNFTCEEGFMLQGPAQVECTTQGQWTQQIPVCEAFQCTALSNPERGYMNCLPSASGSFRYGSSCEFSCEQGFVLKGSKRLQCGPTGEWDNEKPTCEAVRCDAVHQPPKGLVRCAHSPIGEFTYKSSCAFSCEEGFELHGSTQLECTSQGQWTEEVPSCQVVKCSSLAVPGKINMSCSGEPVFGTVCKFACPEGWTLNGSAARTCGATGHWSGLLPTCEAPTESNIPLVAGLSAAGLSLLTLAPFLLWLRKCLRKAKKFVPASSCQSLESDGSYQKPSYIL
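Test system: HUVEC; input: 3,000 HUVEC/well; measured by: immunofluorescence imaging; read-out: % PE-positive cells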
FGF22 binding: shifts melting point of recombinant human FGF22 | 1.5% of 340,000 active | Q9HCT0 | activity (Tm shift, normalised), % at 9.99 µM | recombinant FGF22 thermal shift, SYPRO orange fluorescence; percent of sucrose octasulfate shift, DMSO zero | AID 651658;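 active means mean Tm shift, scaled 0 neutral to 100 positive control, at about 1.3% or above, every replicate too, limit read from the data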
* = called active by the depositor.

C[C@H]1CN([C@@H](C)CO)C(=O)Cc2cc(NS(=O)(=O)c3ccccc3)ccc2O[C@@H]1CN(C)Cc1ccc(Cl)c(Cl)c1 was read as PglD DTNB 15, C2C12 statin 103*, Xi reactivation 0, DENV2 CPE rescue -7, E-selectin induc 6 and FGF22 binding -1.
For C[C@@H]1CN([C@H](C)CO)C(=O)Cc2cc(NC(=O)Nc3ccccc3)ccc2O[C@@H]1CN(C)C the results were PglD DTNB -3, C2C12 statin 6, Xi reactivation 0, DENV2 CPE rescue 1, E-selectin induc 46* and FGF22 binding 0.
Screening COc1ccccc1CNC(=O)C(=O)Nc1ccc(C(=O)N2CCC(C)CC2)cc1 returned PglD DTNB 3, C2C12 statin -10, Xi reactivation 0, DENV2 CPE rescue 65* and FGF22 binding 0.
For O=C1CCCC2=C1C(c1ccccc1)NC(=S)N2 (stereo not given) the results were Xi reactivation 0, DENV2 CPE rescue -3 and FGF22 binding 0.
Screening CC(C)NC(=O)N(C)C[C@H]1Oc2ncc(C#CC3CCCC3)cc2C(=O)N([C@@H](C)CO)C[C@@H]1C returned PglD DTNB -3, C2C12 statin 16, Xi reactivation 0, DENV2 CPE rescue -15, E-selectin induc -2 and FGF22 binding 0.
`O=C(Nc1ccccc1F)N1CC(=O)N2[C@H](CO)[C@H](c3ccc(C#Cc4ccc(F)cc4)cc3)[C@@H]2C1` gave Xi reactivation 0, DENV2 CPE rescue 27* and E-selectin induc 0.
For COc1ccc(NC(=O)C(CC(=O)O)Cc2ccc(C)cc2)cc1 (stereo not given) the results were C2C12 statin -3, Xi reactivation 0, DENV2 CPE rescue -1 and FGF22 binding 43*.
COc1ccc(CCNC(=O)C2CCC(CNc3c(N4CCCC4)c(=O)c3=O)CC2)cc1OC (stereo not given) was read as C2C12 statin 86*.
`Cc1ccc(S(=O)(=O)Nc2ccc3c(c2)C(=O)N([C@H](C)CO)C[C@H](C)[C@H](CN(C)CC2CC2)OCCCC[C@H](C)O3)cc1` gave PglD DTNB 2, C2C12 statin -30, Xi reactivation 0, DENV2 CPE rescue inconclusive, E-selectin induc 1 and FGF22 binding 0.
CCS(=O)(=O)Nc1cccc(C2=NN(C(C)=O)C(c3cccs3)C2)c1 (stereo not given) was read as PglD DTNB -2, C2C12 statin 1, Xi reactivation 0, DENV2 CPE rescue 0 and FGF22 binding 43*.
`C[C@@H]1CCCCO[C@H](CN(C)Cc2ccc(C(F)(F)F)cc2)[C@@H](C)CN([C@@H](C)CO)C(=O)c2cc(NC(=O)c3ccccc3)ccc2O1` gave PglD DTNB 4, Xi reactivation -1, DENV2 CPE rescue 9, E-selectin induc 0 and FGF22 binding 0.
Screening COc1ccc(CN(C)C[C@H]2Oc3ccc(NC(=O)C4CCCCC4)cc3C(=O)N([C@@H](C)CO)C[C@H]2C)cc1 returned PglD DTNB 0, C2C12 statin 20, Xi reactivation -1, DENV2 CPE rescue 25*, E-selectin induc 1 and FGF22 binding 0.
For Cc1cc(N2CCOCC2)nc(N2CCOCC2)n1 the results were Xi reactivation 0, DENV2 CPE rescue 4, E-selectin induc -1 and FGF22 binding 43*.
Screening O=C(CN(C(=O)c1csnn1)c1ccc2c(c1)OCCO2)NCc1ccc(F)cc1 returned PglD DTNB -3, C2C12 statin -3, Xi reactivation 0, DENV2 CPE rescue inconclusive, E-selectin induc 39* and FGF22 binding 0.
O=C(Nc1ccc(N2CCN(C(=O)c3cccs3)CC2)cc1)c1cccnc1 was read as PglD DTNB 2, C2C12 statin 2, Xi reactivation 0, DENV2 CPE rescue 12 and FGF22 binding 43*.
Screening CC(C)NC(=O)N(C)C[C@@H]1Oc2ncc(C#Cc3ccc(F)cc3)cc2C(=O)N([C@@H](C)CO)C[C@H]1C returned PglD DTNB -2, C2C12 statin 6, Xi reactivation -1, DENV2 CPE rescue 25*, E-selectin induc 0 and FGF22 binding 0.
For O=C(C[C@@H]1C=C[C@H](NS(=O)(=O)c2ccccc2)[C@H](CO)O1)N1CCC(Cc2ccccc2)CC1 the results were Xi reactivation -1, DENV2 CPE rescue 6, E-selectin induc 0 and FGF22 binding 0.
`CC(C)NC(=O)N(C)C[C@@H]1Oc2c(NC(=O)Nc3cccc4ccccc34)cccc2C(=O)N([C@@H](C)CO)C[C@@H]1C` gave PglD DTNB -2, C2C12 statin 36, Xi reactivation -1, DENV2 CPE rescue -5, E-selectin induc 0 and FGF22 binding -1.
`O=[N+]([O-])c1ccc(C(O)CC(O)CSc2nc(-c3ccccc3)c(-c3ccccc3)o2)cc1` (stereo not given) gave PglD DTNB -2, DENV2 CPE rescue 9 and FGF22 binding -1.
`COCCNc1nc(NCCOc2ccccc2Cl)c2sccc2n1` gave PglD DTNB 2, C2C12 statin -23, Xi reactivation 0, DENV2 CPE rescue -2, E-selectin induc 0 and FGF22 binding 0.
CC(=O)NC[C@@H]1[C@H](c2ccc(-c3cccc(F)c3)cc2)[C@H](CO)N1C(C)=O was read as PglD DTNB 2, C2C12 statin 3, Xi reactivation 0, DENV2 CPE rescue 25*, E-selectin induc -1 and FGF22 binding 0.
`C[C@H](CO)N1C[C@H](C)[C@H](CN(C)Cc2ccncc2)Oc2cc(C3=CCCC3)ccc2S1(=O)=O` gave PglD DTNB 2, C2C12 statin -3, Xi reactivation -1, DENV2 CPE rescue 36*, E-selectin induc 0 and FGF22 binding 0.
For CNC[C@@H]1Oc2ccc(NS(=O)(=O)c3ccc(OC)cc3)cc2CC(=O)N([C@@H](C)CO)C[C@@H]1C the results were PglD DTNB 0, C2C12 statin -8, Xi reactivation -1, DENV2 CPE rescue -1, E-selectin induc -4 and FGF22 binding 0.
Screening CCC(=O)N(C)C[C@@H]1Oc2cc(-c3ccc(OC)cc3)ccc2S(=O)(=O)N([C@H](C)CO)C[C@@H]1C returned PglD DTNB 1, C2C12 statin 22, Xi reactivation 0, DENV2 CPE rescue 9, E-selectin induc 0 and FGF22 binding 0.
`CCS(=O)(=O)N1CCCC(C(=O)NCCc2ccc(OC)c(OC)c2)C1` (stereo not given) gave PglD DTNB 7 and C2C12 statin 127*.
`Clc1ccc(Sc2ccc(/C=N/n3cnnc3)o2)cc1` gave PglD DTNB -14 and C2C12 statin -4.
